Most compounds without a hit are left out; they make up all but 4.7% or so of the library.
RGS4 pot – RGS4 potentiation or activation; HEK293 M3R/inducible RGS4, carbachol calcium flux Fluo4; hits give low values; B-score at 10 µM; 0.92% of 310,000 active;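 active = B-score of the integrated calcium signal more than 4 SD below the library mean, with starting fluorescence not abnormally high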;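 also: negative B-score means reduced calcium response which marks RGS4 activation or potentiation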
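Detection: kinetic calcium fluorescence imaging with Fluo4-AM dye, 2 µM / Material: HEK293 cells with stable M3R and inducible RGS4 / Schedule: recording 10 s baseline at 1 Hz, 100 s post-agonist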
MrgX1 antagonist – blocks BAM8-22 activation of human MrgX1 receptor; Q96LB2; MRGX1-HEK293 calcium flux, Fluo-4, BAM8-22 antagonism; hits give low values; B-score at 10 µM; 1.3% of 310,000 active; AID 588676;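 active = calcium-response B-score plate-corrected more than 3 library SD below zero, starting fluorescence within 5 deviations, no agonist response on first addition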;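 also: peak minus trough fluorescence over baseline after final BAM8-22 challenge near maximal dose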
Target sequence (Q96LB2 whole entry, looked up): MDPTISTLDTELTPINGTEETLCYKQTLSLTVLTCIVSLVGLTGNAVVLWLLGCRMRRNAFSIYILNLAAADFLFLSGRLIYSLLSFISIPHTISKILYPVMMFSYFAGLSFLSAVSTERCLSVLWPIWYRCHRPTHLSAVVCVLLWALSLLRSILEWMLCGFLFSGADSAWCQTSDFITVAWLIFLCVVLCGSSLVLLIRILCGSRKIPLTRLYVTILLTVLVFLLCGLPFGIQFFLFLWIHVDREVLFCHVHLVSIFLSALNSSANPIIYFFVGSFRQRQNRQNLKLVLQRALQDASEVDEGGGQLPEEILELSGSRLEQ
RGS4 inh – inhibitors of human RGS4. P49798. HEK293 M3R/RGS4 inducible, Fluo-4 calcium flux; hits give high values; triggered by carbachol at its EC20. B-score at 10 µM. 0.45% of 310,000 active;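 active = B-score, a plate-corrected calcium signal, over three deviations above library mean, with baseline fluorescence within five deviations of library mean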;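 also: RGS4 expression induced by doxycycline in cells with stable M3 receptor; B-score is computed from the integrated fluorescence ratio over baseline after carbachol; higher B-score means a larger calcium signal and so more RGS4 inhibition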
Target sequence (P49798 whole entry, looked up): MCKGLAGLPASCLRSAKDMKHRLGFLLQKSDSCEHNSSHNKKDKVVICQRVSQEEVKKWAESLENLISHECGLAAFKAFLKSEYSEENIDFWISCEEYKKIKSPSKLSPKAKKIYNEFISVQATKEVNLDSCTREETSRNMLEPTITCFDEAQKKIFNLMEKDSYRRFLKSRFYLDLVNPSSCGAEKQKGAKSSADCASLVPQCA
MrgX1 ag – activates human MrgX1 receptor signaling. Q96LB2. MrgX1-HEK293 cells, Fluo-4 calcium fluorescence, agonist mode; hits give high values. B-score at 10 µM. 0.44% of 310,000 active. AID 588627;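 active = calcium response B-score plate-corrected fluorescence ratio at least 3 library SD, with starting fluorescence B-score inside 5 SD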
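Material: MrgX1-expressing HEK293 cells; input: 15,000 cells per well; doses: test compound given as first of three sequential additions; schedule: overnight plating before 1 h dye loading; technique: Fluo-4 NW calcium-flux fluorescence, kinetic read; evaluation: baseline-normalised fluorescence change ratio, B-scored; control set: plate-wise positive and negative controls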
MrgX1 PAM – allosterically activates human MrgX1 receptor signaling; Q96LB2; MrgX1-HEK293, Fluo-4 calcium flux, FDSS; hits give high values; B-score at 10 µM; 0.63% of 310,000 active; AID 588675;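 active = plate-corrected calcium response at least 3 library SD above typical, normal starting fluorescence, not activating the receptor alone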;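 also: compound read alongside a low EC10 to EC30 dose of BAM8-22 agonist; peak minus trough fluorescence over baseline measured at the second addition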
Cl transport mod – modulators of human KCC2 chloride dependent transport. Q9H2X9. KCC2 cells, thallium flux FluoZin-2 fluorescence. B-score of Tl+ flux slope (higher = more flux/activation; lower = inhibition) at 10 µM. 2.2% of 190,000 active. AID 1456;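 active = thallium flux slope and its plate-corrected score both differing from the plate sample mean at a set confidence after two filtering rounds, in either direction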;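 also: slope of fluorescence scaled to starting intensity during 10 to 20 s after thallium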
RGS4 block valid – validation of RGS4 inhibitors | shares compounds with RGS4 inh | HEK293 M3R/RGS4, carbachol calcium Fluo-4 fluorescence; carbachol added at its EC20; 0 = buffer wells, 100 = carbachol control | 65% of 1,700 active | calcium response, % at 10 µM;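 active = duplicate-averaged calcium response above the buffer-only control mean plus 5 SD of those controls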;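 also: integrated fluorescence ratio F max minus min over baseline F0; higher response in RGS4-induced cells means RGS4 inhibition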
RGS4 uninduced – checks RGS4 inhibitor effects in non-induced HEK293 M3R cells | activity (percent), % at 10 µM | 20% of 1,900 active | carbachol calcium Fluo-4; submaximal (EC20) carbachol stimulus; buffer wells 0%, carbachol control wells 100% | AID 493000 | shares compounds with RGS4 inh; call rule not given here;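 also: RGS4 induction absent so cells express M3R without RGS4; higher means more calcium signal and flags a non-specific hit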
M3R basal Ca ctr – second RGS4 inhibitor counter-screen in uninduced cells lacking carbachol | calcium response (agonist-mode artifact), % at 10 µM | 22% of 1,900 active | HEK293 M3R/RGS4 non-induced, Fluo-4 calcium, no carbachol; normalised: buffer wells 0%, carbachol wells 100% | shares compounds with RGS4 inh | AID 493001;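 active = duplicate-averaged calcium rise in uninduced cells above buffer wells' mean plus 5 SD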
Hits are given with their value; . = inactive; / = no result given.

SMILES | RGS4 pot | MrgX1 antagonist | RGS4 inh | MrgX1 ag | MrgX1 PAM | Cl transport mod | RGS4 block valid | RGS4 uninduced | M3R basal Ca ctr
Cc1cc(N=Cc2cc(Br)ccc2O)no1 | . | . | 7.2 | . | . | . | 7.5% | . | .
Cc1cccc(-n2c(=S)[nH]c3nc4c(cc3c2=O)COC(C)(C)C4)c1 | . | . | . | . | . | . | / | / | /
CCOC(=O)c1sc(N2C(=O)C(O)=C(C(=O)c3ccco3)C2c2cccc(Cl)c2)nc1C (centres undefined) | . | . | . | . | . | / | / | / | /
CCc1sc(C(C2C(=O)CC(C)(C)CC2=O)C2C(=O)CC(C)(C)CC2=O)cc1[N+](=O)[O-] | . | . | 30.5 | 52.3 | . | . | 30.5% | . | 121.0%
O=C(CSc1ccc([N+](=O)[O-])cn1)Nc1ccc2c(c1)OCO2 | . | . | . | . | . | / | / | / | /
Nn1c(Nc2ccccc2)nc2sc3c(c2c1=O)CCCC3 | . | . | . | . | . | . | . | . | .
CC1(C)OC(=O)C(=CNCCc2ccc(O)cc2)C(=O)O1 | . | . | 5.7 | . | . | . | . | . | .
O=C(NC(C(=O)N/N=C/c1ccccc1)c1n[nH]c(=O)c2ccccc12)c1ccccc1 (centres undefined) | . | . | . | . | . | . | . | . | 10.5%
COc1ccc(CCNC(=O)/C=C/c2ccc3ccccc3n2)cc1OC | . | . | 13.1 | . | . | / | 34.5% | 31.5% | .
CC(NC(=O)/C(C#N)=C/c1ccc([N+](=O)[O-])o1)c1ccccc1 (centres undefined) | . | . | 6.24 | . | . | / | 16.0% | . | 8.5%
CCn1c(COc2ccc(OC)cc2)nc2ccccc21 | . | . | . | . | . | . | / | / | /
CCOCCCNC(=O)/C(C#N)=C/c1ccc([N+](=O)[O-])o1 | . | . | 8.07 | . | 8.41 | . | 31.0% | . | .
Cc1ccc(-n2nc3c(=O)n(CC(=O)NCCc4cccs4)nc(C)c3c2C)cc1 | . | . | . | . | . | / | . | . | .
CC(C)NC(=O)CC(=O)N/N=C/c1ccc(Br)cc1 | . | . | . | . | . | . | / | / | /
COC(=O)c1c(C)oc2c1cc(NS(=O)(=O)c1ccc(C(=O)O)cc1)c1ccccc12 | . | . | 5.6 | . | . | / | 16% | . | .
O=C(CN1C(=O)NC2(CCCC2)C1=O)Nc1cccc(Cl)c1 | . | . | . | . | . | / | / | / | /
O=c1[nH][nH]c(-c2ccccc2O)c1C(C[N+](=O)[O-])c1ccccc1 (centres undefined) | . | . | . | . | . | . | . | . | .
COC(=O)Nc1cccn(Cc2c(Cl)cccc2Cl)c1=O | . | . | 8.4 | . | . | . | 6.5% | . | .
CCC(=O)Nc1ccc2c(c1)nc(CCNC(=O)c1ccco1)n2C | . | . | . | . | . | / | / | . | .
CCCOc1ccc(C(=O)CCN2CCCCC2)cc1 | . | . | . | . | . | . | . | . | 11.5%
CCOc1ccc(C(=O)CCN2CCCCCC2)cc1 | . | . | 11.5 | . | . | . | . | . | 20.5%
COc1ccc2c(c1)c(C(=O)CN1CCC(C(N)=O)CC1)c(C)n2C | . | . | . | . | . | . | . | . | .
CN1C(=O)CSc2ccc(NC(=O)Nc3ccccn3)cc21 | . | . | . | . | . | . | / | / | /
COc1cccc(/C=C2\SC(=O)NC2=O)c1OCc1ccc(C(=O)O)cc1 | . | . | . | . | . | . | / | / | /
NC(=O)SCC(=O)Nc1cccc(Cl)c1 | . | . | . | . | . | / | / | / | /
SMILES | RGS4 pot | MrgX1 antagonist | RGS4 inh | MrgX1 ag | MrgX1 PAM | Cl transport mod | RGS4 block valid | RGS4 uninduced | M3R basal Ca ctr
COc1ccccc1N1CCN(C(=O)CNC(=O)c2ccc(Cl)cc2Cl)CC1 | . | . | . | . | . | / | / | / | /
CCC(=O)Nc1cccc(NC(=O)c2ccc3c(c2)OCCO3)c1 | . | . | . | . | . | / | . | . | .
COc1cccc2sc(N(CCCN(C)C)C(=O)c3ccc(S(=O)(=O)N4CCCc5ccccc54)cc3)nc12 | . | . | . | . | . | / | / | / | /
Cc1ccccc1NC(=O)C(C)SCc1ccccc1 (centres undefined) | . | . | . | . | . | / | / | / | /
CC(=N\Nc1ccc(Cl)cc1)/C(=N/O)C(=O)Nc1ccccc1 | . | . | 5.7 | . | . | . | 14% | . | .
COCCCNC(=S)N(CCCN(C)C)Cc1cc2cc3c(cc2[nH]c1=O)OCCO3 | . | . | . | . | . | / | . | . | .
CCN1CCc2nc(NC(=O)CC(c3ccccc3)c3ccccc3)sc2C1 | . | . | . | . | . | . | / | / | /
CCCCCOC(=O)c1ccc(OC(=O)c2cncc(Br)c2)cc1 | . | . | . | . | . | . | / | / | /
NC(=S)N/N=C/c1ccc(-n2nncc2-c2ccc(Cl)cc2)cc1 | . | . | 39 | . | . | / | 23% | 64% | .
Nc1ccc(C23CC4CC(CC(C4)C2)C3)cc1 | . | . | 7.94 | . | . | . | 13.0% | . | .
COc1ccc(C(C)=O)cc1CC(=O)Nc1ccc2c(c1)CCC2 | . | . | . | . | . | / | / | / | /
Cc1c(C)n(-c2ccccc2)c2ncnc(NCCN(C)C)c12 | . | . | . | . | . | / | / | / | /
CSc1ccccc1OCc1cc(C(=O)NCCC2CCCCO2)no1 (centres undefined) | . | . | 10.7 | . | . | / | . | . | .
COc1ccc(Oc2ncccc2[N+](=O)[O-])cc1 | . | . | 13 | . | . | . | . | . | .
O=Nc1c(O)n(Cc2cccc(Cl)c2)c2ccccc12 | . | . | 6.41 | . | . | . | 16.0% | 37.0% | .
COc1ccc(Cl)cc1NC(=O)CN1CCCC1 | . | . | . | . | . | . | / | / | /
O=C(COC(=O)/C=C/c1cccs1)Nc1nc(-c2cccc(Br)c2)cs1 | . | . | . | . | . | . | . | . | 12.0%
CCOC(=O)C1CCN(S(=O)(=O)c2cn(C)c(C)n2)CC1 | . | . | . | . | . | / | / | / | /
O=C(CS(=O)(=O)Cc1ccccc1)N1CCN(c2ccccc2F)CC1 | . | . | . | . | . | / | / | / | /
CCOC(=O)CC1(NC(=O)C2CCC(=O)N(Cc3ccccc3OC)C2)CCCCC1 (centres undefined) | . | . | . | . | . | / | / | / | /
O=C(COC(=O)c1cccs1)Nc1nc(-c2ccccc2)cs1 | . | . | . | . | . | . | / | / | /
CCOC(=O)C1=C(N)N(c2ccccc2Oc2ccccc2)C(=O)C1 | . | . | . | . | . | . | / | / | /
COc1ccccc1N1CCN(/N=C/c2ccccc2C(=O)O)CC1 | . | . | . | . | . | / | / | / | /
[N-]=[N+]=NC[C@H](c1ccccc1)N1CCN(Cc2ccccc2)CCC1=O | . | . | . | . | . | / | / | / | /

Assay outcomes from PubChem BioAssay.
